Measured values as given in PubChem BioAssay AID588422 (The Scripps Research Institute Molecular Screening Center, 2011).
Calls of active or inactive are those of the source.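 Rule for the calls: active = IC50 at or below 1 µM; inactive = the rest.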

Molecular target: Protein-arginine deiminase type-4 (Homo sapiens) (UniProt Q9UM07)
Assay: recombinant human PAD4 inhibitors – biochemical, BAEE substrate, citrulline absorbance, 0-60 µM range, late-stage follow-up (AID 588422)
Details: recombinant PAD4, BAEE citrulline colorimetric absorbance
Summary of the method: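 Material: recombinant PAD4. Amount: 0.2 µM enzyme. Measured by: citrulline colour reaction, A540. Schedule: 15 min preincubation, 15 min substrate reaction. Controls: DMSO-treated enzyme as uninhibited reference. Replicates: duplicate measurements per concentration. Medium: Tris pH 7.6, 2 mM DTT, 10 mM CaCl2.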

Protein-arginine deiminase type-4 (Homo sapiens), sequence (Q9UM07 whole entry, looked up): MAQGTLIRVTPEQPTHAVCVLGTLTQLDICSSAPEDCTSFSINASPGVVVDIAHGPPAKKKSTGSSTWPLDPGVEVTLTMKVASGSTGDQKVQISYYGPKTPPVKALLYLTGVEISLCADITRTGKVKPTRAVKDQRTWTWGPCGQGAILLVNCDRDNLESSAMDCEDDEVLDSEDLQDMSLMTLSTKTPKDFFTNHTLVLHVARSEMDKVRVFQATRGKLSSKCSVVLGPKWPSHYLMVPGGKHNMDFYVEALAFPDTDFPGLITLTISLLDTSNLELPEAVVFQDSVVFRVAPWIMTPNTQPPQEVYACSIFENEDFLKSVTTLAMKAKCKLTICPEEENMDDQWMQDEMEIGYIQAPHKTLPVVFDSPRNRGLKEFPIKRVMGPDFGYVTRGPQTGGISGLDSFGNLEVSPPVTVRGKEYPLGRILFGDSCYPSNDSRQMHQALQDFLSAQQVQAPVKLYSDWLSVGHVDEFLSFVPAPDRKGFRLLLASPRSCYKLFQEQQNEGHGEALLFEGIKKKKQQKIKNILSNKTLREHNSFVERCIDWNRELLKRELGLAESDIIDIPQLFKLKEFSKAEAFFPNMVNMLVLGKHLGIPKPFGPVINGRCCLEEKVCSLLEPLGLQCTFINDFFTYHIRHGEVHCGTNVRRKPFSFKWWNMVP

COC(=O)c1cccc(-c2ccc3c(n2)C(=O)C(Br)=CC3=O)n1
IC50: inactive
